Laboratory results reported in ChEMBL document CHEMBL3871280, “Bis(N-amidinohydrazones) and N-(amidino)-N'-aryl-bishydrazones: New classes of antibacterial/antifungal agents” (Bioorg Med Chem, 2017).
≈ marks a conversion by molar mass, not a printed value.

Columns and labels:
Acinetobacter baumannii = experiment: Antibacterial activity against Acinetobacter baumannii ATCC 19606; format: functional
[1] = Cytotoxicity against human BEAS2B cells assessed as reduction in cell survival; format: toxicity, cell-based; conditions: beas-2b
Enterobacter cloacae = experiment: Antibacterial activity against Enterobacter cloacae ATCC 13047; format: functional; conditions: subsp. cloacae ATCC 13047
Enterococcus = experiment: Antibacterial activity against vancomycin-resistant Enterococcus; format: functional
Outline: (§1)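 Values were set in μM and converted to μg/mL for presentation. Amikacin, ampicillin and ofloxacin served as positive controls.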

[2] = Antifungal activity against fluconazole/itraconazole/voriconazole-resistant Candida albicans ATCC 90819; format: functional
Pseudomonas aeruginosa = experiment: Antibacterial activity against Pseudomonas aeruginosa ATCC 27853; format: functional
[3] = Antibacterial activity against Salmonella enterica ATCC 14028; format: functional
Bacillus subtilis = experiment: Antibacterial activity against Bacillus subtilis 168; format: functional; conditions: subsp. subtilis str. 168
[4] = Antifungal activity against fluconazole/itraconazole/voriconazole-resistant Candida albicans ATCC 64124; format: functional
[5] = Antifungal activity against fluconazole/itraconazole/voriconazole-susceptible Candida albicans ATCC 2876; format: functional
[6] = tested on: Mycolicibacterium smegmatis; experiment: Antimycobacterial activity against Mycobacterium smegmatis MC2 155; format: functional; conditions: str. MC2 155; outline: as §1
[7] = Cytotoxicity against human A549 cells assessed as reduction in cell survival; format: toxicity, cell-based
Listeria monocytogenes = experiment: Antibacterial activity against Listeria monocytogenes ATCC 19115; format: functional
[8] = Antifungal activity against fluconazole/itraconazole/voriconazole-resistant Candida albicans ATCC 10231; format: functional
Candida albicans = experiment: Antifungal activity against Candida albicans ATCC 1003; format: functional
[9] = Antifungal activity against fluconazole/itraconazole/voriconazole-susceptible Candida albicans ATCC 2310; format: functional
Staphylococcus aureus = experiment: Antibacterial activity against methicillin-resistant Staphylococcus aureus; format: functional; outline: as §1
Klebsiella pneumoniae = experiment: Antibacterial activity against Klebsiella pneumoniae ATCC 27736; format: functional
Escherichia coli = experiment: Antibacterial activity against Escherichia coli MC1061; format: functional; outline: as §1
[10] = Antifungal activity against fluconazole/itraconazole/voriconazole-resistant Candida albicans ATCC 1237; format: functional

Row | Structure (SMILES) | MIC (Acinetobacter baumannii) | IC50 [1] | MIC (Enterobacter cloacae) | MIC (Enterococcus) | MIC [2] | MIC (Pseudomonas aeruginosa) | MIC [3] | MIC (Bacillus subtilis) | MIC [4] | MIC [5] | MIC [6] | IC50 [7] | MIC (Listeria monocytogenes) | MIC [8] | MIC (Candida albicans) | MIC [9] | MIC (Staphylococcus aureus) | MIC (Klebsiella pneumoniae) | MIC (Escherichia coli) | MIC [10]
1 | Cl.Cl.N=C(N)N/N=C/c1ccc(-c2ccc(/C=N/NC(=N)N)cc2)cc1 | > 500 µM | 3 µg/mL | > 500 µM | 2 µM | > 79.2 µM | > 500 µM | > 500 µM | > 500 µM | > 79.2 µM | 19.7 µM | > 500 µM | 6.6 µg/mL | 1 µM | 39.5 µM | 19.7 µM | > 79.2 µM | 3.9 µM | > 500 µM | > 500 µM | 39.5 µM
2 | C[C@@H]1[C@H](O)[C@@H](C)/C=C/C=C/C=C/C=C/C=C/C=C/C=C/[C@H](O[C@@H]2O[C@H](C)[C@@H](O)[C@H](N)[C@@H]2O)C[C@@H]2O[C@](O)(C[C@@H](O)C[C@@H](O)[C@H](O)CC[C@@H](O)C[C@@H](O)CC(=O)O[C@H]1C)C[C@H](O)[C@H]2C(=O)O [AMPHOTERICIN B] | – | 17.7 µg/mL (≈ 19.2 µM) | – | – | – | – | – | – | 2.1 to 4.2 µM (≈ 1.94 to 3.88 µg/mL) | – | – | 18.2 µg/mL (≈ 19.7 µM) | – | – | – | – | – | – | – | –
3 | Cl.N=C(N)N/N=C/c1ccc(-c2ccc(/C=N/Nc3ccc(Cl)cc3)cc2)cc1 | > 500 µM | 6 µg/mL | > 500 µM | 3.9 µM | 18.3 µM | > 500 µM | > 500 µM | > 500 µM | 36.5 µM | 18.3 µM | 3.9 µM | 4.9 µg/mL | 3.9 µM | 18.3 µM | 9.1 µM | 9.1 µM | 7.8 µM | > 500 µM | > 500 µM | 36.5 µM
4 | C/C(=N\NC(=N)N)c1ccc(Cc2ccc(/C(C)=N/NC(=N)N)cc2)cc1.Cl.Cl | > 500 µM | 2.9 µg/mL | > 500 µM | 2 µM | 17.8 µM | > 500 µM | > 500 µM | > 500 µM | 17.8 µM | 8.9 µM | 2 µM | 4.3 µg/mL | 3.9 µM | 17.8 µM | 17.8 µM | 17.8 µM | 3.9 µM | > 500 µM | > 500 µM | 17.8 µM
5 | CC1(C)S[C@@H]2[C@H](NC(=O)[C@H](N)c3ccccc3)C(=O)N2[C@H]1C(=O)O [AMPICILLIN] | > 250 µM | – | > 250 µM | 250 µM (≈ 87.4 µg/mL) | – | > 250 µM | 250 µM (≈ 87.4 µg/mL) | > 250 µM | – | – | > 250 µM | – | 250 µM (≈ 87.4 µg/mL) | – | – | – | 250 µM (≈ 87.4 µg/mL) | > 250 µM | > 250 µM | –
6 | C/C(=N\NC(=N)N)c1ccc(Oc2ccc(/C(C)=N/NC(=N)N)cc2)cc1.Cl.Cl | 62.5 µM | 2.9 µg/mL | 250 µM | 3.9 µM | 17.8 µM | 62.5 µM | 125 µM | 125 µM | 17.8 µM | 8.9 µM | 125 to 250 µM | 3.9 µg/mL | 62.5 µM | 17.8 µM | 17.8 µM | 17.8 µM | 125 µM | 62.5 µM | 125 µM | 17.8 µM
7 | C/C(=N\NC(=N)N)c1ccc(-c2ccc(/C(C)=N/Nc3ccccc3Cl)cc2)cc1 | 62.5 µM (≈ 26.2 µg/mL) | – | 500 µM (≈ 209 µg/mL) | 3.9 µM (≈ 1.63 µg/mL) | 34.3 µM (≈ 14.4 µg/mL) | 500 µM (≈ 209 µg/mL) | 62.5 to 125 µM (≈ 26.2 to 52.4 µg/mL) | 62.5 to 125 µM (≈ 26.2 to 52.4 µg/mL) | 68.7 µM (≈ 28.8 µg/mL) | 34.3 µM (≈ 14.4 µg/mL) | 500 µM (≈ 209 µg/mL) | – | 62.5 to 125 µM (≈ 26.2 to 52.4 µg/mL) | 34.3 µM (≈ 14.4 µg/mL) | 34.3 µM (≈ 14.4 µg/mL) | 34.3 µM (≈ 14.4 µg/mL) | 125 µM (≈ 52.4 µg/mL) | 62.5 to 125 µM (≈ 26.2 to 52.4 µg/mL) | 500 µM (≈ 209 µg/mL) | 34.3 µM (≈ 14.4 µg/mL)
8 | CC1COc2c(N3CCN(C)CC3)c(F)cc3c(=O)c(C(=O)O)cn1c23 (stereo not given) [OFLOXACIN] | ≤ 0.5 µM | – | ≤ 0.5 µM | 7.8 µM (≈ 2.82 µg/mL) | – | 3.9 µM (≈ 1.41 µg/mL) | 15.6 to 31.3 µM (≈ 5.64 to 11.3 µg/mL) | ≤ 0.5 µM | – | – | 15.6 µM (≈ 5.64 µg/mL) | – | 1 µM (≈ 0.361 µg/mL) | – | – | – | 1 µM (≈ 0.361 µg/mL) | 15.6 to 31.3 µM (≈ 5.64 to 11.3 µg/mL) | 3.9 to 7.8 µM (≈ 1.41 to 2.82 µg/mL) | –
9 | N=C(N)N/N=C/c1ccc(-c2ccc(/C=N/Nc3ccc(Cl)cc3Cl)cc2)cc1 | > 500 µM | – | > 500 µM | 7.8 µM (≈ 3.32 µg/mL) | 67.8 µM (≈ 28.8 µg/mL) | > 500 µM | > 500 µM | > 500 µM | 67.8 µM (≈ 28.8 µg/mL) | 33.8 µM (≈ 14.4 µg/mL) | 3.9 µM (≈ 1.66 µg/mL) | – | 7.8 µM (≈ 3.32 µg/mL) | 16.8 µM (≈ 7.15 µg/mL) | 16.8 µM (≈ 7.15 µg/mL) | 16.8 µM (≈ 7.15 µg/mL) | 7.8 µM (≈ 3.32 µg/mL) | > 500 µM | > 500 µM | 33.8 µM (≈ 14.4 µg/mL)
10 | Cl.N=C(N)N/N=C/c1ccc(-c2ccc(/C=N/Nc3ccc(F)cc3F)cc2)cc1 | > 500 µM | 5.8 µg/mL | > 500 µM | 3.9 µM | 18.2 µM | > 500 µM | > 500 µM | > 500 µM | 9.1 µM | 9.1 µM | 2 to 3.9 µM | 4.8 µg/mL | 2 to 3.9 µM | 2.3 µM | 4.5 µM | 9.1 µM | 3.9 µM | > 500 µM | > 500 µM | 9.1 µM
11 | NCC[C@H](O)C(=O)N[C@@H]1C[C@H](N)[C@@H](O[C@H]2O[C@H](CN)[C@@H](O)[C@H](O)[C@H]2O)[C@H](O)[C@H]1O[C@H]1O[C@H](CO)[C@@H](O)[C@H](N)[C@H]1O [AMIKACIN] | 31.3 µM (≈ 18.3 µg/mL) | – | 62.5 µM (≈ 36.6 µg/mL) | 125 µM (≈ 73.2 µg/mL) | – | 62.5 µM (≈ 36.6 µg/mL) | 3.9 to 7.8 µM (≈ 2.28 to 4.57 µg/mL) | 3.9 to 15.6 µM (≈ 2.28 to 9.14 µg/mL) | – | – | 15.6 µM (≈ 9.14 µg/mL) | – | 3.9 µM (≈ 2.28 µg/mL) | – | – | – | 31.3 µM (≈ 18.3 µg/mL) | 31.3 µM (≈ 18.3 µg/mL) | 31.3 µM (≈ 18.3 µg/mL) | –
12 | C/C(=N\NC(=N)N)c1ccc(-c2ccc(/C(C)=N/NC(=N)N)cc2)cc1.Cl.Cl | > 500 µM | 1.7 µg/mL | 125 µM | > 500 µM | 9.2 µM | 2 µM | > 500 µM | > 500 µM | 4.7 µM | 4.7 µM | > 500 µM | 6.3 µg/mL | > 500 µM | 4.7 to 9.2 µM | 18.4 µM | 9.2 µM | > 500 µM | 15.6 µM | 62.5 µM | > 73.9 µM
13 | C/C(=N\NC(=N)N)c1cccc(/C(C)=N/NC(=N)N)c1.Cl.Cl | > 500 µM | 33 µg/mL | > 500 µM | 125 µM | > 90.1 µM | 500 µM | 62.5 to 250 µM | 250 µM | > 90.1 µM | 22.5 µM | 15.6 µM | 31.2 µg/mL | 250 µM | > 90.1 µM | > 90.1 µM | 90.1 µM | > 500 µM | > 500 µM | > 500 µM | 90.1 µM
14 | Cl.N=C(N)N/N=C/c1ccc(-c2ccc(/C=N/Nc3ccccc3Br)cc2)cc1 | > 500 µM | 3.4 µg/mL | > 500 µM | 2 µM | 8.3 µM | > 500 µM | > 500 µM | > 500 µM | 8.3 µM | 8.3 µM | 3.9 µM | 6.7 µg/mL | 2 µM | 4.1 µM | 4.1 µM | 8.3 µM | 2 µM | > 500 µM | > 500 µM | 8.3 µM
15 | C/C(=N\NC(=N)N)c1ccc(/C(C)=N/NC(=N)N)cc1 | 500 µM (≈ 137 µg/mL) | – | > 500 µM | 125 µM (≈ 34.3 µg/mL) | > 90.1 µM | 250 µM (≈ 68.6 µg/mL) | 250 to 500 µM (≈ 68.6 to 137 µg/mL) | 250 µM (≈ 68.6 µg/mL) | 90.1 µM (≈ 24.7 µg/mL) | > 90.1 µM | > 500 µM | – | 250 µM (≈ 68.6 µg/mL) | > 90.1 µM | > 90.1 µM | > 90.1 µM | > 500 µM | 500 µM (≈ 137 µg/mL) | > 500 µM | > 90.1 µM
16 | Cl.Cl.N=C(N)N/N=C/c1ccc(-c2cccc(/C=N/NC(=N)N)c2)cc1 | > 500 µM | 5.7 µg/mL | > 500 µM | 3.9 µM | 9.9 µM | > 500 µM | > 500 µM | > 500 µM | 9.9 µM | 9.9 µM | 1 µM | 13.9 µg/mL | 1 µM | 9.9 µM | 9.9 µM | 9.9 µM | 3.9 µM | > 500 µM | > 500 µM | 9.9 µM
17 | Cl.N#Cc1ccc(N/N=C/c2ccc(-c3ccc(/C=N/NC(=N)N)cc3)cc2)cc1 | 15.6 to 31.3 µM | 1.9 µg/mL | 500 µM | 2 to 3.9 µM | 37.3 µM | 31.3 to 62.5 µM | 15.6 µM | 31.3 µM | 74.9 µM | 37.3 µM | 15.6 to 31.3 µM | 4.2 µg/mL | 7.8 µM | 37.3 µM | 18.7 µM | 37.3 µM | 15.6 µM | 15.6 to 31.3 µM | 62.5 to 125 µM | 37.3 µM
